Source: publication PMC4358770 (Journal of medicinal chemistry, 2010)

Key:
NTPDase2 = target: T1, NTPDase2 (Homo sapiens, UniProt Q9Y5L3); experiment: NTPDase2 hydrolysis assay; format: in vitro ADME; conditions: 100 μM ATP (100% reference)
T1 sequence (Q9Y5L3 1-495): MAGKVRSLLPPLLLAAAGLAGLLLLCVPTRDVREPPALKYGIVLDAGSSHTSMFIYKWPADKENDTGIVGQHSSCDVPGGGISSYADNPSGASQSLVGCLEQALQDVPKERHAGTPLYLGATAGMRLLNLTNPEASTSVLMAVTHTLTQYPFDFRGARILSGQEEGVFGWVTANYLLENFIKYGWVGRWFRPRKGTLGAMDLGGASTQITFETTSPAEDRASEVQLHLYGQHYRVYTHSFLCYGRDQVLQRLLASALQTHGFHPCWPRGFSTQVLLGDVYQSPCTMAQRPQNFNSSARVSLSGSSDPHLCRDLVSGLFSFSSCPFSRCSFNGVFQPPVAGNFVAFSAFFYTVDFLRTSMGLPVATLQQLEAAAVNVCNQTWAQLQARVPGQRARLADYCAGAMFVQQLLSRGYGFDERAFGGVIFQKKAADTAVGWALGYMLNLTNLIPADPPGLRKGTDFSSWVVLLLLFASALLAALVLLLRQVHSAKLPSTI
Method in brief: (§1)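 Enzymes were transiently expressed in COS-7 cells. Crude protein extracts were made by sonication, 300g clearing at 4 °C and storage at −80 °C, with protein measured by Bradford. Extract was preincubated 3 min at 37 °C in Tris-Ringer buffer, pH 7.4. […] Activity of untransfected-cell extract was subtracted.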

NTPDase3 = target: T2, NTPDase3 (Homo sapiens, UniProt O75355); experiment: NTPDase3 hydrolysis assay; format: in vitro ADME; conditions: 100 μM ATP (100% reference)
T2 sequence (O75355 1-529): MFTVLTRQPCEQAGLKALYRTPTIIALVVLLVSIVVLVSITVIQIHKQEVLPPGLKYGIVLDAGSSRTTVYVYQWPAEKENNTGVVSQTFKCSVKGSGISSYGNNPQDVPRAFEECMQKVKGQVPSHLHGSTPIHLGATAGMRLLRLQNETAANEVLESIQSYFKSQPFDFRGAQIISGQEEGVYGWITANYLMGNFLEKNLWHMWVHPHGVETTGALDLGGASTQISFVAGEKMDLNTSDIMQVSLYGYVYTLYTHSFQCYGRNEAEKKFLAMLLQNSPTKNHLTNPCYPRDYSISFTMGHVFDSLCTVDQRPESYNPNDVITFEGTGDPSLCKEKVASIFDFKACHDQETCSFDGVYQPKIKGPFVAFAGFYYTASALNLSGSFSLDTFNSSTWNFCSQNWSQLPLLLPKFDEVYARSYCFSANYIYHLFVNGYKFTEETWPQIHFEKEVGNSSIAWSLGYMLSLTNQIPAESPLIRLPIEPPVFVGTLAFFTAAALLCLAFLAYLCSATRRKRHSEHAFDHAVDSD
Method in brief: as §1

NTPDase8 = target: T3, NTPDase8 (Homo sapiens, UniProt Q5MY95); experiment: NTPDase8 hydrolysis assay; format: in vitro ADME; conditions: 100 μM ATP (100% reference)
T3 sequence (Q5MY95 1-495): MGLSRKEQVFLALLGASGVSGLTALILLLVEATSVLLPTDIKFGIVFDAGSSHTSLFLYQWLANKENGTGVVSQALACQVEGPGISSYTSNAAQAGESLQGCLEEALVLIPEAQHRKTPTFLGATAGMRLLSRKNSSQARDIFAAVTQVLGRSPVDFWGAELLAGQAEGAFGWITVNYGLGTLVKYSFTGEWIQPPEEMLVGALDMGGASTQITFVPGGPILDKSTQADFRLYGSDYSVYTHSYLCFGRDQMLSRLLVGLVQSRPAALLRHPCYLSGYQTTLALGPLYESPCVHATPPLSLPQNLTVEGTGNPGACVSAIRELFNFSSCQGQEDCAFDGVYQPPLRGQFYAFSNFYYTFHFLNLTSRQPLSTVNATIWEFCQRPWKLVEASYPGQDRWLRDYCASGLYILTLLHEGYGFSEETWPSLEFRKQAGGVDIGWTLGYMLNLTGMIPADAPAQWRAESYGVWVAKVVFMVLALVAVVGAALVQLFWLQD
Method in brief: as §1

human NPP3 = target: T4, human NPP3 (Homo sapiens, UniProt O14638); experiment: NPP3 hydrolysis assay; format: in vitro ADME; conditions: 100 μM ATP (100% reference)
T4 sequence (O14638 1-875): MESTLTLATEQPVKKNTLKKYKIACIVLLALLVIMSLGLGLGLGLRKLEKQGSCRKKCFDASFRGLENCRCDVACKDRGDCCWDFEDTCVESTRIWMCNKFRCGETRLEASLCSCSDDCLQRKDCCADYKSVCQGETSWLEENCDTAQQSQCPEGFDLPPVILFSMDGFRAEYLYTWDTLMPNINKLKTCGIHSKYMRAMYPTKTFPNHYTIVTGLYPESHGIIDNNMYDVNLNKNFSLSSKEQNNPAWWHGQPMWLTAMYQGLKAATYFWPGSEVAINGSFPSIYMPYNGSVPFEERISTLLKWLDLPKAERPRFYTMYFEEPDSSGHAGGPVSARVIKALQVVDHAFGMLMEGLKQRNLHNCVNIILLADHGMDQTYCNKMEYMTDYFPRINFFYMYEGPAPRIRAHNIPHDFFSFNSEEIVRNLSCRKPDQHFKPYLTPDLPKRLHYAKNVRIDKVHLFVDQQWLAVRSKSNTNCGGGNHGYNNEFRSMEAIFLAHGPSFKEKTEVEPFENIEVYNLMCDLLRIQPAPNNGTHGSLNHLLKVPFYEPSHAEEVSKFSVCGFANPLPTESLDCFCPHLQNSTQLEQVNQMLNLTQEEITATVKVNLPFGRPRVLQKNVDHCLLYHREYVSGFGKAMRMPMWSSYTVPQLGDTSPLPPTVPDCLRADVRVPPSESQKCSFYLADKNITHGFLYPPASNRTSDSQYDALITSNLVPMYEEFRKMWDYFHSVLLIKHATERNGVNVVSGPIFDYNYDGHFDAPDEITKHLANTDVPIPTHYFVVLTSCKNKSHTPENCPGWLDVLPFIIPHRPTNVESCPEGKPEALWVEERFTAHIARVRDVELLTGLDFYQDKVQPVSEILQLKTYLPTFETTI

[1] = cited from earlier work
rabbit IOP = conditions: topically applied to New Zealand white rabbits; cited from earlier work
alkaline phosphatase = alkaline phosphatase (Bos taurus, UniProt P19111); experiment: Hydrolysis by alkaline phosphatase; conditions: bovine, calf intestine alkaline phosphatase, pH 9.8
alkaline phosphatase, sequence (P19111 20-533): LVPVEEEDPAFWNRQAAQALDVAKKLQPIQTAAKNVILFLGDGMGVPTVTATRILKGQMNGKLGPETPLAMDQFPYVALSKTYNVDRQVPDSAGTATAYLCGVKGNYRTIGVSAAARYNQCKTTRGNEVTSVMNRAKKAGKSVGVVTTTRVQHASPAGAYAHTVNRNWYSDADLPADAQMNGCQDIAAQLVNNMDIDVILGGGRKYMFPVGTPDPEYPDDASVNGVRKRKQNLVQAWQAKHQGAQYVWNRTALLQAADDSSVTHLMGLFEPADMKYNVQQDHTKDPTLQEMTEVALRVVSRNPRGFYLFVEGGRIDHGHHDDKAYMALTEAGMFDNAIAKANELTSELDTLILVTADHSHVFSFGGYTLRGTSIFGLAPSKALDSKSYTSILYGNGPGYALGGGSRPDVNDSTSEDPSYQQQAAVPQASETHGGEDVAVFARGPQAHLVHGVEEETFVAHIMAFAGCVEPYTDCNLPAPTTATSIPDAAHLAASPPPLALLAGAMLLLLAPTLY

[2] = target: calf intestine alkaline phosphatase (Bos taurus, UniProt P19111); experiment: Hydrolysis by alkaline phosphatase; conditions: 0.2 mg analogue/77.5 μL, 12.5 units of AP, 37 °C, 3 h
calf intestine alkaline phosphatase, sequence (P19111 20-533): as above

Nc1ncnc2c1ncn2[C@@H]1O[C@H](COP(=O)(O)OP(=O)(O)OP(=O)(O)O)[C@@H](O)[C@H]1O [ATP]
hydrolysis rate by NTPDase2 (NTPDase2): 1006 ± 60 nmol Pi·min^−1·mg protein^−1 | hydrolysis rate by NTPDase3 (NTPDase3): 533 ± 42 nmol Pi·min^−1·mg protein^−1 | hydrolysis rate by NTPDase8 (NTPDase8): 229 ± 20 nmol Pi·min^−1·mg protein^−1 | hydrolysis rate by NPP3 (human NPP3): 245 nmol nucl·min^−1·mg protein^−1 | t1/2 in human blood serum [1]: 3.6 h | effect on IOP (increase or reduction) (rabbit IOP): reduced | half-life at 2.58 mg/mL (alkaline phosphatase): 1.4 h | degradation by alkaline phosphatase after 3 h [2]: 96%
